Compound activity as filed in PubChem BioAssay.
In the library only some 2.3% were active in any assay of this set; here they are far more common.
PLC-gamma1 inh – PLC-gamma1 enzyme inhibitors, primary screen, biochemical, fluorescence, purified enzyme; 1-phosphatidylinositol 4,5-bisphosphate phosphodiesterase gamma-1 (Homo sapiens), P19174; fluorogenic substrate; inhibition, % at 12.2 µM; 370,000 compounds, 0.84% hits; in the data active = inhibition above about 9.5%
PLCb3 inh – human PLC-beta3 inhibitors, primary screen, biochemical, fluorescence | 370,000 compounds, 0.18% hits | 1-phosphatidylinositol 4,5-bisphosphate phosphodiesterase beta-3 (Homo sapiens), Q01970 | AID 720704, 2013 | inhibition, % at 12.2 µM | Purified PLC-beta3, fluorogenic substrate; in the data active = inhibition above about 11%;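 also: 0% = median of compound wells on plate and 100% = full blocker control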
Tb MetRS inh – T. brucei MetRS inhibitors, primary screen, biochemical, luminescence. inhibition, % at 11.9 µM. AID 624268, 2012. purified T. brucei MetRS, ATP depletion, Kinase-Glo luminescence. 360,000 compounds, 0.4% hits. methionyl-tRNA synthetase (Trypanosoma brucei brucei);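 active = inhibition above a per-plate cutoff of the control wells' mean inhibition plus 3 SD, cut at about 5.5% in these data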;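 also: 0% = DMSO wells median and 100% = median of wells with control inhibitor compound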
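System: purified T. brucei MetRS enzyme / Detection: Kinase-Glo luciferase luminescence reporting remaining unconsumed ATP / Medium: HEPES buffer with MgCl2, KCl, DTT, spermine, BSA, pyrophosphatase / Replication: singlicate, one well per compound / Evaluation: percent inhibition relative to median high and low control wells / Schedule: 2 h aminoacylation at 25 °C after 15 min preincubation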
ADAM17 inh – ADAM17 inhibitors, primary screen, biochemical, QFRET. Disintegrin and metalloproteinase domain-containing protein 17 (Homo sapiens), P78536. recombinant ADAM17, EDANS/DABCYL FRET peptide cleavage. inhibition, % at 6.95 µM. 370,000 compounds, 0.83% hits. AID 720648, 2013;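 active = inhibition above the mean of compounds lying between control limits plus 3 SD, set per campaign, cut at about 8.5% in these data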;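 also: 0% = DMSO-only wells as the low control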
ADAM10 inh – human ADAM10 inhibitors, primary screen, biochemical, QFRET, HTS. Disintegrin and metalloproteinase domain-containing protein 10 (Homo sapiens), O14672. recombinant ADAM10, EDANS/DABCYL FRET peptide cleavage, 3 h. 370,000 compounds, 0.62% hits. AID 720582, 2013. inhibition, % at 7 µM;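 active = inhibition above a per-campaign cutoff equal to the mean of compounds falling between control-based bounds plus 3 SD, cut at about 20% in these data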;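 also: 0% = DMSO wells while the 100% control is not disclosed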
Target sequence (O14672 214-748 limits assumed): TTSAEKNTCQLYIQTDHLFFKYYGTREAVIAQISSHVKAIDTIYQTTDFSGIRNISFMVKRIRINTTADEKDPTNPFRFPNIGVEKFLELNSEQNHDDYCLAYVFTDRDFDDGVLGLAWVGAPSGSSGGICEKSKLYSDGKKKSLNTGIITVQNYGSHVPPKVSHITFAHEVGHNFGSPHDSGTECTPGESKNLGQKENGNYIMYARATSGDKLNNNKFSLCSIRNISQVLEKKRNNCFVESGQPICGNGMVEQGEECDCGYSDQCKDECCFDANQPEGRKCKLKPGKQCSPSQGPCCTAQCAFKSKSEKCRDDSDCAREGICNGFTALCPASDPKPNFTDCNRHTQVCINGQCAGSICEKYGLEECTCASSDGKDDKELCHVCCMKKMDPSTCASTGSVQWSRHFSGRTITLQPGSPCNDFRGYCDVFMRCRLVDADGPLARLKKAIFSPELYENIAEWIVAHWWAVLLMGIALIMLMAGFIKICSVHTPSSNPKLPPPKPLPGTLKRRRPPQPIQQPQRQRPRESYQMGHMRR
ADAM10 counter – ADAM10 inhibitors, counter-screen for ADAM17 exosite inhibitor project, biochemical, FRET, human ADAM10. inhibition, % at 6.95 µM. 2,900 compounds, 47% hits. recombinant ADAM10, EDANS/DABCYL FRET peptide cleavage, 3 h. shares compounds with ADAM17 inh;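 active = mean inhibition over the triplicate runs exceeds the activity threshold set in the earlier primary screen, cut at about 20% in these data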;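 also: 0% = DMSO wells and 100% = marimastat wells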
ADAM17 confirm – ADAM17 inhibitors, hit retest, confirmation, biochemical, QFRET peptide cleavage; shares compounds with ADAM17 inh; recombinant ADAM17, EDANS/DABCYL QFRET peptide cleavage; inhibition, % at 6.95 µM; 2,900 compounds, 65% hits;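 active = mean inhibition across replicates above the hit cutoff set in the primary screen, cut at about 8.5% in these data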;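 also: 0% = DMSO wells and 100% = marimastat wells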
Active calls of the source: *; i = inactive; x = no result given.

SMILES | PLC-gamma1 inh | PLCb3 inh | Tb MetRS inh | ADAM17 inh | ADAM10 inh | ADAM10 counter | ADAM17 confirm
C=CCN1CC(COCc2ccccc2)OCCS1(=O)=O (stereo unspecified) | -2 | -2 | x | -2 | -3 | x | x
CCN(CC)C(=O)CSc1nc(N)c(C#N)c(-c2cccs2)c1C#N | -44 | -54 | 0 | -10 | -145 | x | x
Nc1cc(S(=O)(=O)N2CCCCC2)ccc1Oc1ccc(Cl)cc1 | 1 | 6 | 0 | 8.8* | 20 | 17 | 11*
Cc1cc(N2CCCC2=O)cc(C)c1S(=O)(=O)NCCOc1ccc(C(C)(C)C)cc1 | 1 | 2 | -1 | 11* | 16 | 8 | 6
CC(C)c1c(C(=O)N/N=C/c2ccc(C(F)(F)F)cc2)nnn1-c1nonc1N | 6 | -1 | -1 | 9.8* | 18 | 22* | 14*
CC[n+]1c(/C=C/C=C/N(C(C)=O)c2ccccc2)sc2cc(OC)ccc21 | -7 | -10 | x | 2 | 5 | x | x
COC(=O)[C@@H](NS(=O)(=O)c1cc(Br)ccc1Br)C(C)C | -1 | 3 | -1 | 1 | -8 | x | x
COC(=O)c1cc(S(=O)(=O)NCC2CCN(C(=O)C(=O)c3cccs3)CC2)cs1 | 5 | 1 | x | -6 | -2 | x | x
CC1(Oc2ccc(-n3ccnc3)cc2)CCN(Cc2cccn2-c2nccs2)C1 (stereo unspecified) | 4 | 3 | 0 | 3 | 6 | x | x
Cc1ncc(CO)c(/C=N/NC(=O)c2cc3c(s2)CCCC3)c1O | i | i | -1 | -112 | -327 | x | x
CC(=O)Oc1ccc(N(C(C)=O)S(=O)(=O)c2cccs2)c2ccccc12 | -6 | -10 | -1 | -4 | -4 | x | x
CC(C)c1c(C(=O)N/N=C/c2ccoc2)nnn1-c1nonc1N | 3 | -6 | 1 | 4 | 0 | x | x
CCN1C(=O)N[C@@H](CCc2ccccc2)[C@@H](C(=O)OC)[C@H]1C | 4 | 7 | 0 | 9.8* | -1 | 7 | 7
Nc1nc(CSC(=S)N2CCN(c3ccccc3)CC2)nc(Nc2ccccc2)n1 | 0 | -1 | -1 | 9.2* | 17 | 24* | 16*
CCOC(=O)c1c(C)[nH]c(C)c1C(=O)COC(=O)/C=C/c1cccc(C(F)(F)F)c1 | 0 | 0 | -1 | 12* | 11 | 27* | 15*
O=C(Nc1ccccc1)C1=C[C@H](c2ccc(Br)cc2)C[C@H](OCc2ccc(CO)cc2)O1 | 2 | 3 | 0 | 10* | 18 | 29* | 24*
CCN(CC)S(=O)(=O)c1cc(NC(=O)Cc2ccc(S(=O)(=O)N3CCOCC3)s2)ccc1Cl | 2 | -14 | 1 | 9.9* | 3 | 15 | 12*
CCc1ccc(C(=O)/C=C2\Sc3ccccc3NC2=O)cc1 | 1 | 0 | 0 | 8.8* | 16 | 11 | 11*
O=C(c1ccc(CS(=O)Cc2ccccc2Cl)o1)N1CCN(c2cccc(Cl)c2)CC1 (stereo unspecified) | 6 | -9 | 0 | 15* | 12 | 18 | 9.0*
NS(=O)(=O)c1ccc(NC(=O)/C=C/c2cccs2)cc1 | 6 | -4 | 0 | 10* | 15 | -6 | 3
CCC(C)[C@H](NC(=O)[C@@H]1CSC2c3ccccc3C(=O)N21)C(=O)NCC1CCCO1 (stereo partly specified) | 4 | -3 | -1 | 12* | 1 | 7 | 3
CN=C(Nc1ccc(Cl)cc1)c1cccc(C(F)(F)F)c1 | 1 | 4 | -1 | 3 | 5 | x | x
COc1ccc(C2C3=C(N=C4SCC(=O)N42)c2ccccc2CC3)cc1OC (stereo unspecified) | -24 | -42 | -1 | 9.3* | 14 | -2 | 2
CCOC(=O)c1ccc(NC(=O)OC[C@@H]2CSCCS(=O)(=O)N2)cc1 | -1 | -1 | x | -4 | -8 | x | x
CCc1c(-c2ccc(Cl)cc2)ncn1Cc1cccc(-c2ccccc2)c1 | 3 | 0 | 1 | 12* | 18 | 1 | 6
SMILES | PLC-gamma1 inh | PLCb3 inh | Tb MetRS inh | ADAM17 inh | ADAM10 inh | ADAM10 counter | ADAM17 confirm
CCNC(=O)C1(C)CCCN1C(=O)c1cnc2ccccc2n1 (stereo unspecified) | -10 | -13 | 0 | -5 | -17 | x | x
O=C(NCC(=O)N1CCN(C(c2ccccc2)c2ccccc2)CC1)c1ccccc1Br | 5 | 3 | 0 | 12* | 14 | 20* | 12*
COc1ccc([C@H]2C[C@H](O)[C@@H](n3cc(COC(=O)c4ccccc4)nn3)CN2Cc2cccs2)cc1 | 4 | 9 | 1 | 9.3* | 7 | 8 | 4
O=C(c1[nH]c(C(F)(F)F)nc1-c1ccccc1)N1CCC(Cc2ccccc2)CC1 | 3 | 2 | 0 | 12* | 6 | 8 | 7
CN(C(=O)CSc1nnc(Cc2cccs2)n1C1CC1)C1CCS(=O)(=O)C1 (stereo unspecified) | 1 | -2 | 0 | -1 | -7 | x | x
Clc1cccc(COn2c(-c3ccc(Cl)cc3Cl)nc3ncccc32)c1 | 2 | -7 | 0 | 11* | 4 | -13 | 4
O=C(c1ccc(CS(=O)Cc2ccccc2Cl)o1)N1CCN(c2ccccn2)CC1 (stereo unspecified) | 8 | -3 | -1 | 12* | -1 | -5 | 1
C#CCN(C[C@@H]1[C@@H](OC(=O)Nc2cccs2)[C@@H](OC(=O)Nc2cccs2)Cn2c(=O)n(CCCCCC)c(=O)n21)S(=O)(=O)c1ccc(C)cc1 | 0 | -1 | 0 | 11* | 18 | 20 | 10*
O=C(NC(CSC(=O)c1ccccc1)C(=O)O)OCc1ccccc1 (stereo unspecified) | -3 | 0 | 0 | -3 | -1 | x | x
CCOC(=O)c1c(C)[nH]c(C)c1C(=O)COC(=O)/C=C/c1cccc(F)c1 | 0 | 0 | -1 | 4 | 12 | x | x
CC1(c2nnc(-c3cccc(Cl)c3)o2)CC(c2ccc(F)cc2)=NO1 (stereo unspecified) | 8 | 4 | 0 | 11* | 10 | -3 | 3
Cc1ccc(NC(=S)NNC(=O)c2c([N+](=O)[O-])c(C)nn2C)cc1 | 7 | 1 | -1 | 12* | 7 | 25* | 12*
